Data published in ChEMBL document CHEMBL1124599, “Synthesis and structure-activity relationships of a novel class of 5-lipoxygenase inhibitors. 2-(Phenylmethyl)-4-hydroxy-3,5-dialkylbenzofurans: the development of L-656,224” (J Med Chem, 1989).

Columns and labels:
[1] = biological target: T1, Polyunsaturated fatty acid 5-lipoxygenase (Homo sapiens, UniProt P09917); assay: Concentration required for 50 % inhibition of leukotriene B4 production in human PMN compared with controls in the absence of compound; assay type: functional
T1 sequence (P09917 whole entry): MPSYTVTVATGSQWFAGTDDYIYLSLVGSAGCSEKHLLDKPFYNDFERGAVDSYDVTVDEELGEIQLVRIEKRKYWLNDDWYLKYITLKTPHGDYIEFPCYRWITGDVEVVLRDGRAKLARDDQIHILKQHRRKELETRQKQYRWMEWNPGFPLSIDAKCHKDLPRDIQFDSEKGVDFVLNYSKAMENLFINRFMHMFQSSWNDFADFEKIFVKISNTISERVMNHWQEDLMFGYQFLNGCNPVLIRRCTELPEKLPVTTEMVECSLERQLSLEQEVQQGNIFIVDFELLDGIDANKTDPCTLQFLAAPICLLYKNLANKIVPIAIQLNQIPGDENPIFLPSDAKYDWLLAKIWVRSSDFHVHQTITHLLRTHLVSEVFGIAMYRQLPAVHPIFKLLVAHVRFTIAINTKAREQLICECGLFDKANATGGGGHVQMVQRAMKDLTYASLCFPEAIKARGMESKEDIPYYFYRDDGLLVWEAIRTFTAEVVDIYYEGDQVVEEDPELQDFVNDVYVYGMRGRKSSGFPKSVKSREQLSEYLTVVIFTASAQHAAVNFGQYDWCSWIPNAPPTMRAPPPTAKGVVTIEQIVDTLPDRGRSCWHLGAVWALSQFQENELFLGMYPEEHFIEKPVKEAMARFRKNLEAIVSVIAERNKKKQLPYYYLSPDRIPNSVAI
In short: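 Human PMN are isolated from citrated venous blood by dextran sedimentation, Ficoll-Hypaque and NH4Cl lysis. Cells (5×10^5/mL in HHBSS) are warmed 10 min at 37°C and given compound in DMSO for 2 min. They are stimulated with A23187 (10 μM) for 5 min and stopped with methanol. LTB4 is measured by radioimmunoassay.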

[2] = biological target: T2, Polyunsaturated fatty acid 5-lipoxygenase (Rattus norvegicus, UniProt P12527); assay: Concentration required for 50 % inhibition of arachidonic acid oxidation by rat 5-lipoxygenase
T2 sequence (P12527 whole entry): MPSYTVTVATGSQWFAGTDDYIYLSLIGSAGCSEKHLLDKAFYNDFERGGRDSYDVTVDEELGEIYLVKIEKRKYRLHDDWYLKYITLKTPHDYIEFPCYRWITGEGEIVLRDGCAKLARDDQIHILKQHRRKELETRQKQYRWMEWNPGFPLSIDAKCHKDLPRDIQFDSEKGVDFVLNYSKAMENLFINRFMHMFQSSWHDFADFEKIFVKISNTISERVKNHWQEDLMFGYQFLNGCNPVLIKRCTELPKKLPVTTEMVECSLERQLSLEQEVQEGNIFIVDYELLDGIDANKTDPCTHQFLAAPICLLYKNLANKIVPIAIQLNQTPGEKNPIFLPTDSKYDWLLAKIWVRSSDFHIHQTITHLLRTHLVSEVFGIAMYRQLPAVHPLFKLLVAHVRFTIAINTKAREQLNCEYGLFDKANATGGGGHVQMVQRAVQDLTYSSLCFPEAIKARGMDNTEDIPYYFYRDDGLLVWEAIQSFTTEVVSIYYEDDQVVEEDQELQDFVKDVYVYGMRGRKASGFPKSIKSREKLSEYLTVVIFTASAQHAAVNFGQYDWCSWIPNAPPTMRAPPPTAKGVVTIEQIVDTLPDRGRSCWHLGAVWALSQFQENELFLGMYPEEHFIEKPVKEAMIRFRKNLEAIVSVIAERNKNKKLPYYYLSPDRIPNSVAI
In short: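 Rat PMN leukocyte 10000g supernatant is used as the enzyme. Incubation is run in 25 mM Na+/K+ phosphate pH 7.3 with 1 mM ATP, 0.5 mM CaCl2 and 0.5 mM mercaptoethanol. Inhibitor from DMSO (500-fold stock) is preincubated 2 min at 37°C. [14C]arachidonic acid is added to 10 μM final for 10 min at 37°C. Conversion to 5-HETE and 5,12-diHETEs is read by TLC radioscan. IC50 is derived by linear regression.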

Rattus norvegicus [3] = assay: Inhibition of antigen (IgE) induced bronchoconstriction in hyperreactive inbred rats at a compound dose of 0.15 mg/kg; assay type: functional
In short: (§1)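 Inbred hyperreactive rats receive compound orally 4 h before antigen, as a suspension in 0.4% methocel/0.5% Tween 80 (10 mL/kg). Methysergide (3 μg/kg iv) is given 5 min before ovalbumin aerosol challenge. Respiration is recorded by pneumotachograph. Percent inhibition is reduction in dyspnea duration versus vehicle controls, with Student's t test. ED50 is derived by linear regression.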

Rattus norvegicus [4] = assay: Inhibition of antigen (IgE) induced bronchoconstriction in hyperreactive inbred rats at a compound dose of 0.5 mg/kg; assay type: functional; in short: as §1
Rattus norvegicus [5] = assay: Effect of antigen-induced dyspnea in hyperreactive inbred rats at 1.5 mg/kg of compound concentration; assay type: functional; in short: as §1
Rattus norvegicus [6] = assay: Inhibition of antigen (IgE) induced bronchoconstriction in hyperreactive inbred rats at a compound dose of 5.0 mg/kg; assay type: functional; in short: as §1
Rattus norvegicus [7] = assay: Inhibition of antigen (IgE) induced bronchoconstriction in hyperreactive inbred rats at a dose of 1.5 mg/kg; assay type: functional; in short: as §1
Rattus norvegicus [8] = assay: Inhibition of antigen (IgE) induced bronchoconstriction in hyperreactive inbred rats at a compound dose of 1.5 mg/kg; assay type: functional; in short: as §1
Rattus norvegicus [9] = species: Rattus norvegicus; assay: Inhibition of hyperalgesia response induced by subplantar injection of platelet-activating factor in rat; assay type: functional
[10] = biological target: T3, Seed linoleate 13S-lipoxygenase-1 (Glycine max, UniProt P08170); assay: Inhibitory activity towards soybean lipoxygenase
T3 sequence (P08170 whole entry): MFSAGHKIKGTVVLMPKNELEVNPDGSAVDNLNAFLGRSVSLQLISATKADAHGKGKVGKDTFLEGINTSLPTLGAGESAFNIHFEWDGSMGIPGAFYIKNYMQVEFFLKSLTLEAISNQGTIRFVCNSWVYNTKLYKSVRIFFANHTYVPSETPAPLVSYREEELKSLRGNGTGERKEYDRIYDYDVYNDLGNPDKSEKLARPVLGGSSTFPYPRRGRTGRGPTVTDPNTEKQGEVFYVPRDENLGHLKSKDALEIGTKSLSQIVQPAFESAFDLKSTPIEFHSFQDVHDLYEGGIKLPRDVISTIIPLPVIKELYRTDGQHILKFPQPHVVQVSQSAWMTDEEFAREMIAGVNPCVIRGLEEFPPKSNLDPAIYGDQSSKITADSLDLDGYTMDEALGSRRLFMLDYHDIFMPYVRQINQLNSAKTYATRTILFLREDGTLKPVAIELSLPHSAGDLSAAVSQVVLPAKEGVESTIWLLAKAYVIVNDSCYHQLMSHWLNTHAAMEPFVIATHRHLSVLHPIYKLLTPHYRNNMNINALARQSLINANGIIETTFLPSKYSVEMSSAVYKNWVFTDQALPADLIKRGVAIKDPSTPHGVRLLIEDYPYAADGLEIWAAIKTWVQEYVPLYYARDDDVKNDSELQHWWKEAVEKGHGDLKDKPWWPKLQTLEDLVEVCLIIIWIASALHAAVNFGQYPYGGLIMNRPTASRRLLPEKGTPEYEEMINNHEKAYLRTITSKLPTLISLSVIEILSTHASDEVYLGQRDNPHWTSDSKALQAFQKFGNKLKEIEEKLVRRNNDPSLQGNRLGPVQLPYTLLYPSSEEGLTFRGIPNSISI

Saimiri sciureus = assay: Inhibition of increase in pulmonary resistance and decrease in dynamic compliance of ascaris antigen-induced bronchoconstriction in squirrel monkeys at 0.25 mg/kg compound concentration
Rattus norvegicus [11] = assay: Effect of antigen-induced dyspnea in hyperreactive inbred rats at 0.5 mg/kg of compound concentration; assay type: functional; in short: as §1

Compound	IC50 [1] [µM]	IC50 [2] [µM]	other results
COc1ccc(Cc2oc3c(Cl)cc(C)c(O)c3c2C)cc1	0.046	–	–
CCCc1cc(F)c2oc(Cc3ccc(OC)cc3)c(C)c2c1O	0.007	0.129	–
COc1ccc(Cc2oc3c(Cl)cc(CCCO)c(O)c3c2C)cc1	0.076	0.161	inhibition in vivo at 0.15 mg/kg (Rattus norvegicus [3]): 39%; inhibition in vivo at 0.5 mg/kg (Rattus norvegicus [4]): 58%
CCCc1cc(Cl)c2oc(Cc3ccc(OC)cc3)c(CCC)c2c1O	0.02	–	–
CCCc1cc(Cl)c2oc(Cc3ccc(OC)cc3OC)c(C)c2c1O	0.013	–	–
CCOCc1cc(Cl)c2oc(Cc3ccc(OC)cc3)c(C)c2c1O	0.291	–	–
COc1ccc(Cc2oc3cccc(O)c3c2C)cc1	0.574	2.07	–
CCCc1ccc2oc(Cc3ccc(OC)cc3)c(C)c2c1O	0.031	0.13	ED50 (Rattus norvegicus [5]): < 0.5 mg/kg; inhibition in vivo at 5 mg/kg (Rattus norvegicus [6]): 66%; inhibition in vivo at 0.5 mg/kg (Rattus norvegicus [4]): 55%; inhibition in vivo at 1.5 mg/kg (Rattus norvegicus [7]): 64%
COc1ccc(Cc2oc3c(Cl)cc(C(C)(C)C)c(O)c3c2C)cc1	0.099	–	inhibition in vivo at 1.5 mg/kg (Rattus norvegicus [7]): 32%
CCCc1cc(C)c2oc(Cc3ccc(OC)cc3)c(C)c2c1O	0.012	0.14	inhibition in vivo at 5 mg/kg (Rattus norvegicus [6]): 55%; inhibition in vivo at 1.5 mg/kg (Rattus norvegicus [8]): 49%
C=CCc1cc(Cl)c2oc(Cc3ccc(OC)cc3)c(C)c2c1O	0.02	–	–
CCCc1cc(Cl)c2oc(Cc3ccc(OC)cc3)c(C)c2c1O	–	0.036	AD100 (Rattus norvegicus [9]): 1.5 mg/kg; IC50 [10]: 30 µM; inhibition in vivo at 0.25 mg/kg (Saimiri sciureus): > 85%; ED50 (Rattus norvegicus [11]): 0.7 mg/kg; inhibition in vivo at 0.15 mg/kg (Rattus norvegicus [3]): 36%; inhibition in vivo at 0.5 mg/kg (Rattus norvegicus [4]): 48%; inhibition in vivo at 1.5 mg/kg (Rattus norvegicus [7]): 56%
COc1ccc(Cc2oc3c(Cl)cc(CCC(=O)O)c(O)c3c2C)cc1	2.13	–	inhibition in vivo at 1.5 mg/kg (Rattus norvegicus [7]): 11%
COc1ccc(Cc2oc3c(Cl)ccc(O)c3c2C)cc1	0.376	2	–
CCCc1cc(Cl)c2oc(Cc3ccc(Cl)cc3)c(C)c2c1O	0.026	–	–
COc1ccc(Cc2oc3c(Cl)cc(Cl)c(O)c3c2C)cc1	0.86	–	–
CCCc1cc(Cl)c2oc(Cc3ccc(OCC(=O)O)cc3)c(C)c2c1O	0.105	–	inhibition in vivo at 1.5 mg/kg (Rattus norvegicus [7]): 28%
CCCc1cc(Cl)c2oc(Cc3ccccc3)c(C)c2c1O	0.03	–	–
